Data on 23 molecules can be found in ChEMBL document CHEMBL1124069, “Synthesis and pharmacological characterization of a series of leukotriene analogues with antagonist and agonist activities” (1988).

In assay [1] the test system is Cysteinyl leukotriene receptor (Cavia porcellus). Nature of the assay: Ability to inhibit the contraction induced by 8 nM LTE4 on isolated guinea pig tracheal strips at 10 uM dose; % antagonism / % basal tension. To be noted: Trachea.
The species named for assay [2] is Cavia porcellus. Kind of assay: Ability to inhibit the contraction induced by 8 nM LTE4 on isolated guinea pig tracheal strips at 10 uM dose; % antagonism / % basal tension, Agonist activity was too great to determine if there was any partial antagonism/100. Particulars: Trachea, filed as agonist. The assay is classed as functional. In short, it runs like this:
(§1)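 Guinea pig tracheal spirals were held at 2 g resting tension and stabilized for 60 min, with bath changes every 15 min. Tissues received two 10-min challenges with 8 nM LTE4, each followed by a 60-min wash. Test compound was then added for 10 min, noting any resting-tension change, before a third LTE4 challenge. % inhibition = (2nd−3rd)/2nd×100, corrected for paired vehicle tissue. Significance was tested by paired t test (p<0.05).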

The species named for assay [3] is Cavia porcellus. Kind of assay: Ability to inhibit the contraction induced by 8 nM LTE4 on isolated guinea pig tracheal strips at 5 uM dose; % antagonism / % basal tension. The class given is functional, Trachea. In short, it runs like this: as §1
The species named for assay [4] is Cavia porcellus. Kind of assay: Ability to inhibit the contraction induced by 8 nM LTE4 on isolated guinea pig tracheal strips at 50 uM dose; % antagonism / % basal tension, compound was checked against BaCl2 as agonist at specified concentration/14. The class given is functional, Trachea. In short, it runs like this: as §1
The species entered for assay [5] is Cavia porcellus. Kind of assay: Ability to inhibit the contraction induced by 8 nM LTE4 on isolated guinea pig tracheal strips at 3.3 uM dose; % antagonism / % basal tension.
The species entered for assay [6] is Cavia porcellus. Nature of the assay: Ability to inhibit the contraction induced by 8 nM LTE4 on isolated guinea pig tracheal strips at 1 uM dose; % antagonism / % basal tension. The class given is functional, Trachea. In short, it runs like this: as §1
Assay [7] is filed under the species Cavia porcellus. Kind of assay: Ability to inhibit the contraction induced by 8 nM LTE4 on isolated guinea pig tracheal strips at 4 uM dose; % antagonism / % basal tension. The assay is classed as functional, Trachea.

In the case of `CCCCC/C=C/c1ccc(C/C=C\[C@@H](SCc2ccc(C(=O)O)cc2OC)[C@@H](O)CCCC(=O)O)cc1`, the Ratio in assay [1] is 39. Turning to `CCCCCCOc1ccc(C/C=C\[C@@H](SCc2ccc(C(=O)O)cc2OC)[C@@H](O)CCCC(=O)O)cc1`, the Ratio result in the assay filed under Cavia porcellus [2] was “Agonist activity was too great to determine if there was any partial antagonism”. On to `CCCCCCCc1cccc(C/C=C\[C@@H](SCc2ccc(C(=O)O)cc2OC)[C@@H](O)CCCC(=O)O)c1`, for which the Ratio was 45 in the assay filed under Cavia porcellus [3] and 52 in assay [1]. Turning to `CCCCCCCc1ccc(C/C=C\[C@@H](SCc2ccccc2C(=O)O)[C@@H](O)CCCC(=O)O)cc1`, the Ratio in assay [1] is 39. As to `CCCCCCCc1ccc(C/C=C\[C@@H](SCc2ccc(/C=C/C(=O)O)cc2)[C@@H](O)CCCC(=O)O)cc1`, the Ratio in assay [1] was 38. As for `CCCCCCCc1ccc(C/C=C\[C@@H](SCc2ccc(C(=O)O)cc2OC)[C@@H](O)CCCC(=O)O)cc1`, the Ratio in the assay filed under Cavia porcellus [3] is 31; in assay [1], 74. Regarding `CCCCCCOc1cccc(C/C=C\[C@@H](SCc2ccc(C(=O)O)cc2OC)[C@@H](O)CCCC(=O)O)c1`, the Ratio in the assay filed under Cavia porcellus [4] is 14; in the assay listed under Cavia porcellus [5], 32; in assay [1], 86. For `CCCCCCCc1ccc(C/C=C\[C@@H](Sc2ccc(Cl)c(Cl)c2)[C@@H](O)CCCC(=O)O)cc1`, the Ratio in assay [1] came to 2. Still for that read-out and setting: for `CCCCCCCc1ccc(C/C=C\[C@@H](SCc2cccc(/C=C/C(=O)O)c2)[C@@H](O)CCCC(=O)O)cc1` the value was 34; for `CCCCCCCc1ccc(C/C=C\[C@@H](SCc2ccc(C(=O)O)c(N)c2)[C@@H](O)CCCC(=O)O)cc1`, 51.

As to `CCCCCCCc1ccc(C/C=C\[C@@H](SCc2ccc(C(=O)O)cc2N)[C@@H](O)CCCC(=O)O)cc1`, the Ratio in assay [1] stood at 66. `CCCCCCOc1ccccc1C/C=C\[C@@H](SCc1ccc(C(=O)O)cc1OC)[C@@H](O)CCCC(=O)O`: in assay [1], the Ratio was 24. As to `CCCCCCCc1ccc(C/C=C\[C@@H](SCc2cccc(C(=O)O)c2)[C@@H](O)CCCC(=O)O)cc1`, in the assay filed under Cavia porcellus [6], the Ratio is 16.

Consider `CCCCCCCc1ccc(C/C=C\[C@@H](SCc2ccc(N)c(C(=O)O)c2)[C@@H](O)CCCC(=O)O)cc1`, for which the Ratio in assay [1] stood at 68. Same read-out and setting: for `CCCCCCCc1ccc(C/C=C\[C@@H](Sc2ccc(NC(C)=O)cc2)[C@@H](O)CCCC(=O)O)cc1` the value was 4. For the molecule `CCCCC/C=C/c1cccc(C/C=C\[C@@H](SCc2ccc(C(=O)O)cc2OC)[C@@H](O)CCCC(=O)O)c1`, the figures for the Ratio (in the assay filed under Cavia porcellus [6]; in assay [1]) were 7 and 57, respectively. For the molecule `CCCCCCCc1ccc(C/C=C\[C@@H](SCc2ccc(C(=O)O)cc2[N+](=O)[O-])[C@@H](O)CCCC(=O)O)cc1`, the Ratio in assay [1] amounted to 24.

`CCCCCCCc1ccc(C/C=C\[C@@H](SCc2cc(C(=O)O)ccc2N)[C@@H](O)CCCC(=O)O)cc1`: the Ratio in assay [1] worked out at 39. Turning to `CCCCCc1ccc(C/C=C\[C@@H](SCc2ccc(C(=O)O)cc2OC)[C@@H](O)CCCC(=O)O)cc1`, the Ratio in assay [1] was found to be 43.

Turning to `CCCCCCCc1ccc(C/C=C\[C@@H](SCc2ccc(C(=O)O)cc2F)[C@@H](O)CCCC(=O)O)cc1`, in assay [1], the Ratio worked out at 63. Consider `CCCCCCCc1ccc(C/C=C\[C@@H](SCc2ccc(C(=O)O)cc2)[C@@H](O)CCCC(=O)O)cc1`, for which, in assay [1], the Ratio was found to be 37. Consider `CCCc1c(OCC(O)COc2ccc3c(=O)cc(C(=O)O)oc3c2CCC)ccc(C(C)=O)c1O` (stereo not drawn) [FPL-55712], for which the Ratio in the assay listed under Cavia porcellus [7] amounted to 62. As for `CCCCCCCc1ccc(C/C=C\[C@@H](Sc2cccc(N)c2)[C@@H](O)CCCC(=O)O)cc1`, the Ratio in assay [1] was determined as 14.
